Experimental data: ChEMBL document CHEMBL1938288, “Discovery, synthesis, and pharmacological evaluation of spiropiperidine hydroxamic acid based derivatives as structurally novel histone deacetylase (HDAC) inhibitors” (J Med Chem, 2011)
Calls of active or inactive are those of the source. No cut-off for these calls is given here.

What was measured:
HCT-116 [1] = assay: Cell cycle arrest in human HCT116 cells assessed as accumulation at G0/G1 phase at 1 to 3 uM after 24 hrs by flow cytometry; assay type: functional, cell-based; details: in the assay text read “G2/M phase” for “G0/G1 phase”
In short: (§1)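 HCT-116 cells treated for 24 h at several concentrations. Harvested, fixed in 70% ethanol at -20 °C, RNase treated (1 mg/mL), stained with propidium iodide. DNA content measured by flow cytometry to give phase distribution, including the subG1 population.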

HCT-116 [2] = assay: Cell cycle arrest in human HCT116 cells assessed as accumulation at G2M phase at 1 to 3 uM after 24 hrs by flow cytometry; assay type: functional, cell-based; in short: as §1
[3] = molecular target: T1, Protein deacetylase HDAC6 (Homo sapiens, UniProt Q9UBN7); assay: Inhibition of HDAC6 using carboxyfluorescein-labeled peptide as substrate after 17 hrs by fluorescence assay
T1 sequence (Q9UBN7 whole entry): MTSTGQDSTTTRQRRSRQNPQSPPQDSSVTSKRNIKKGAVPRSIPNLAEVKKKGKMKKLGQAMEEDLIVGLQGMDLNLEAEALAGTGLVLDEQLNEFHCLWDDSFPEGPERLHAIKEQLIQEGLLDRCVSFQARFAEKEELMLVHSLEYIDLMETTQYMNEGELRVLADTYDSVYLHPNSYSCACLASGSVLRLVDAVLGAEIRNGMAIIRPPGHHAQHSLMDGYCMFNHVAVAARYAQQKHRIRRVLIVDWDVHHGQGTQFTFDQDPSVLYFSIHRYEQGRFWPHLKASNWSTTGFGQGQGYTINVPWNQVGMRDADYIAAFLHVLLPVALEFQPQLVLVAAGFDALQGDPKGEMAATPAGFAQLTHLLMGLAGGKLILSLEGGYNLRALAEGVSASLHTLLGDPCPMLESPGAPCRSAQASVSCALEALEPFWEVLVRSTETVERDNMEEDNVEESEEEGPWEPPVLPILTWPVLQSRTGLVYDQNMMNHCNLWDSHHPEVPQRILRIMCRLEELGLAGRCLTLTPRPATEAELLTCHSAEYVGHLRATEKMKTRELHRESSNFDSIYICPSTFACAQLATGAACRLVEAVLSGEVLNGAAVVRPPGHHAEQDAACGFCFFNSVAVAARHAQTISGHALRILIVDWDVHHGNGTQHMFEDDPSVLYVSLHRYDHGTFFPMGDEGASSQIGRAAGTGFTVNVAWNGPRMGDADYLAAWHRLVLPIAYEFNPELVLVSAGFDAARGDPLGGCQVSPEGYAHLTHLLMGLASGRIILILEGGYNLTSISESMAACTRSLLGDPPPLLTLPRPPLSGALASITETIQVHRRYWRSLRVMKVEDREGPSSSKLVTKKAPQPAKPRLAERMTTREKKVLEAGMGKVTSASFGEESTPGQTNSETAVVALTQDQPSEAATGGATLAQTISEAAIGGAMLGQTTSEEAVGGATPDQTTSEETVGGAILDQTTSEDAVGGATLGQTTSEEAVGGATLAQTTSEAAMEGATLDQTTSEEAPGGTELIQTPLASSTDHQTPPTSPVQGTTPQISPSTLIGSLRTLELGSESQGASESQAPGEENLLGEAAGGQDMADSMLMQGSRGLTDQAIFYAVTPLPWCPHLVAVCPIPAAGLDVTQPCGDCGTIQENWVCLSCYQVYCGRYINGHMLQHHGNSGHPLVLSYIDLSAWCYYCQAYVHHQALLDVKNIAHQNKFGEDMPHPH
In short: (§2)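 Purified HDAC isoforms incubated with compound and 1 μM carboxyfluorescein-labelled peptide for 17 h at 25 °C. Reaction stopped with HEPES/0.08% SDS. Substrate and product separated electrophoretically and read by fluorescence. Run in duplicate. IC50 from 12-point curves by nonlinear regression.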

Histone deacetylase 8 = molecular target: T2, Histone deacetylase 8 (Homo sapiens, UniProt Q9BY41); assay: Inhibition of HDAC8 using carboxyfluorescein-labeled peptide as substrate after 17 hrs by fluorescence assay; in short: as §2
T2 sequence (Q9BY41 whole entry): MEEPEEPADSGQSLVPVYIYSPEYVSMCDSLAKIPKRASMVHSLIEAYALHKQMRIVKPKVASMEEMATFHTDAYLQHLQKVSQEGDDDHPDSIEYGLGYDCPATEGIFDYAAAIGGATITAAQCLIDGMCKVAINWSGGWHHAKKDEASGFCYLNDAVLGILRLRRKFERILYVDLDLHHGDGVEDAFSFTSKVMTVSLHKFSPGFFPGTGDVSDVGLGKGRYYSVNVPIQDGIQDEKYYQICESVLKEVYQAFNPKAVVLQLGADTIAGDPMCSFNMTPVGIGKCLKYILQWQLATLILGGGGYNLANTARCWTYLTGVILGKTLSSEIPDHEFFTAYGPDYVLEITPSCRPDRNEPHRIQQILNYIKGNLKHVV

O=C(/C=C/c1ccc2c(c1)C(=O)CC1(CCN(Cc3ccccc3)CC1)O2)NO
Activity (HCT-116 [1]): Active
Activity (HCT-116 [2]): Active
IC50 [3]: 25.7 nM
IC50 (Histone deacetylase 8): 1760 nM
